Hits are enriched below; roughly 1.8% of the tested compounds scored in any of these assays.
ABHD4 inh: ABHD4 inhibitors, primary screen, biochemical, fluorescence polarization, mouse | purified mABHD4, FP-Rh probe fluorescence polarization | inhibition, % at 8.92 µM | actives 0.54% (n = 370,000);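 active = inhibition exceeding the mean over every tested compound plus 3 SD, cut at about 30% in these data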;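 also: 0% = plate median of compound wells and 100% = S159A mutant with DMSO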
Target sequence (Q8VD66 whole entry, looked up): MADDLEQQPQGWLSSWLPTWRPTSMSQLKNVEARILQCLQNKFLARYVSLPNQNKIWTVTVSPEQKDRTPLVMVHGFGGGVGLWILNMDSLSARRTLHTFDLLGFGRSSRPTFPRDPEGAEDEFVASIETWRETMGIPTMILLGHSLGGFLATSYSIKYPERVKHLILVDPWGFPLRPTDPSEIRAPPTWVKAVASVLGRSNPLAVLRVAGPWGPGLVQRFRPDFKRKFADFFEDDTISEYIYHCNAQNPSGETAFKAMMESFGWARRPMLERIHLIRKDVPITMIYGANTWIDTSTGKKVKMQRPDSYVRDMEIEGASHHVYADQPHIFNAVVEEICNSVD
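Test system: mouse ABHD4 enzyme, wild type. Reagent: FP-Rh fluorescent activity-based probe, added after compound pre-incubation. Timing: pre-incubation 45 min, probe exposure 60 min, at 25 °C. Technique: FP readout, ex 525 nm / em 598 nm. Benchmarks: high control S159A mutant with DMSO, low control median of compound wells.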
HTRA1 inh: HTRA1 serine protease inhibitors, primary screen, biochemical, fluorescence polarization, HTS; Q92743; recombinant HTRA1, FP-rhodamine activity-based probe; inhibition, % at 5.96 µM; actives 0.5% (n = 340,000); AID 504803, 2011; in the data active = inhibition above about 36%;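 also: 0% = enzyme with DMSO and 100% = wells lacking enzyme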
DDE Tn7 FP inh: inhibitors of Tn7 peptide binding to fibrin DD(E), primary screen, biochemical, fluorescence polarization, human fibrin, Tn7 probe; Fibrinogen beta chain (Homo sapiens), P02675; FP displacement of FITC-Tn7 peptide from fibrin DD(E); 0% = median of compound wells per plate; inhibition, % at 8.3 µM; actives 0.13% (n = 370,000); AID 720508, 2013;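 active = inhibition above the mean of compounds falling within the control limits plus 3 SD of them, cut at about 14% in these data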;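 also: 0% = plate median of compound wells and 100% = 10 µM Aha-Tn7 peptide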
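Assay system: Human clot-derived fibrin DD(E) complex | Buffer or medium: Tris/NaCl/CaCl2 buffer, pH 7.8 | Repeats: One replicate per compound | Benchmarks: Aha-Tn7 high control | Measure: % inhibition scaled between sample-field median and high-control FP | Schedule: 10 min plus 3 h, room temperature | Signal: Fluorescence polarization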
SIAE primary: human SIAE inhibitors, primary screen, biochemical, fluorescence polarization, FP-Rh probe, 1536-well HTS; inhibition, % at 9.66 µM; AID 1053197, 2014; Sialate O-acetylesterase (Homo sapiens), Q9HAT2; SIAE FP-Rh probe binding; actives 0.69% (n = 370,000);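 active = inhibition above a cutoff: mean of compounds within the control limits plus 3 SD of those, cut at about 17% in these data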;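 also: 0% = plate median of compound wells and 100% = probe without SIAE protein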
Tn6 DDE FP: inhibitors of Tn6 peptide binding to fibrin DD(E), primary screen, biochemical, fluorescence polarization, human fibrin, Tn6 probe; Fibrin DD(E) TRITC-Tn6 fluorescence polarization displacement; AID 720509, 2013; inhibition, % at 8.3 µM; actives 0.21% (n = 370,000);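 active = inhibition above a per-campaign cutoff: mean of compounds within control limits plus 3 SD, cut at about 15% in these data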;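 also: 0% = median of all compound wells on the plate and 100% = blocking peptide control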
TCR CD3 inh: inhibitors of human TCR-CD3 interaction, primary screen, biochemical, fluorescence, TAMRA-labeled TCR probe | T-cell receptor (TCR) | inhibition, % at 9.4 µM | actives 0.37% (n = 360,000) | AID 651800, 2012; in the data active = inhibition above about 19%;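 also: recombinant mutant TCR 2C K166C tagged with TAMRA read by polarization; 0% = receptor in buffer alone and 100% = receptor with positive control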
mABHD4 conf: ABHD4 inhibitors, retest, confirmation, biochemical, fluorescence polarization, mouse; shares compounds with ABHD4 inh; purified mABHD4, FP-Rh probe fluorescence polarization; inhibition, % at 8.92 µM; actives 55% (n = 1,800); AID 720658, 2013;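 active = mean inhibition across replicates above the hit cutoff set in the primary screen, cut at about 30% in these data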;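 also: 0% = wild-type ABHD4 with DMSO and 100% = catalytically dead S159A mutant with DMSO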
SIAE inh conf: human SIAE inhibitors, retest, confirmation, biochemical, fluorescence polarization, FP-Rh probe, triplicate | inhibition, % at 9.66 µM | actives 13% (n = 2,300) | shares compounds with SIAE primary | SIAE FP-Rh activity-based probe;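 active = mean inhibition of the replicates above the hit cutoff set in the primary screen, cut at about 17% in these data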;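 also: 0% = SIAE with DMSO and probe and 100% = probe without SIAE; inhibitors lower polarization as more probe stays unbound to SIAE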
* marks the source's active call; other numbers are inactive results; / = no result shown.

SMILES | ABHD4 inh | HTRA1 inh | DDE Tn7 FP inh | SIAE primary | Tn6 DDE FP | TCR CD3 inh | SIAE inh conf | others
COc1ccccc1CNC(=O)C1CCN(S(=O)(=O)c2ccc3nc4c(c(C(=O)O)c3c2)CCCC4)CC1 | 7 | -1 | -3 | 3 | -4 | 5 | /
O=C(c1ccc2nc(-c3ccco3)c(-c3ccco3)nc2c1)N1CCN(c2ccccc2)CC1 | 32* | -4 | 1 | 32* | -9 | -5 | 3 | mABHD4 conf=-3
Cc1cc(C(=O)OCC(=O)Nc2ccccc2C#N)c(C)o1 | -2 | 2 | 3 | 4 | 0 | -8 | /
CC1(C)CC(=O)C2=C(C1)NC1=C(C(=O)c3ccccc31)C2c1cccnc1 (stereo not drawn) | 16 | 10 | 5 | -3 | -1 | -3 | /
O=C(N/N=C/c1c(O)ccc2ccccc12)c1cccnc1 | 30* | 31 | -4 | 27* | -1 | 7 | -4 | mABHD4 conf=32*
Cc1ccc(C(=O)NCC(c2ccco2)N2CCc3ccccc32)cc1 (stereo not drawn) | 1 | 1 | 6 | 21* | -3 | 0 | 3
CCCCc1c(C)c2cc(C)ccc2[nH]c1=O | 4 | -4 | -4 | 11 | -2 | 5 | /
Cc1ccc(-c2nnn(CC(=O)Nc3ccc(S(=O)(=O)N4CCC(C)CC4)cc3)n2)cc1 | -16 | -11 | 8 | -35 | -3 | 8 | /
CCc1nnc(NC(=O)CCc2c[nH]c3ccccc23)s1 | 1 | -1 | 2 | 18* | 0 | -1 | 5
CCN(Cc1cc(=O)n2cc(Cl)c(C)c(Cl)c2n1)Cc1nc2ccccc2c(=O)[nH]1 | 3 | 4 | -3 | 3 | -5 | -1 | /
Nc1ccn([C@@H]2O[C@H](C(=O)N[C@H](Cc3ccccc3)C(=O)N3CCN(CCO)CC3)[C@@H](O)[C@H]2O)c(=O)n1 | 4 | / | -2 | 5 | -7 | 0 | /
Fc1cccc(NC(=S)N2CCn3cccc3C2c2cccnc2)c1 (stereo not drawn) | -6 | -8 | -3 | 25* | 5 | 3 | -3
CC(=O)c1ccc(OC(=O)CCN2c3ccccc3Sc3ccccc32)cc1 | -5 | 35 | -5 | 19* | -10 | 2 | -3
CCOC(=O)Nc1ccc(C)cc1NC(=O)OCC | 4 | 4 | -8 | 3 | 1 | 6 | /
Nc1nc(NCc2ccco2)nc(N2CCCCC2)c1[N+](=O)[O-] | -1 | 3 | 9 | 19* | -4 | 6 | 1
CC(C)Cc1nc2oc3c(=O)[nH]cnc3c2c2c1CCCC2 | 5 | 6 | 8 | -3 | 2 | 3 | /
COc1ccc(-c2[nH]c(-c3ccc(SC)cc3)nc2SCC(=O)Nc2nccs2)cc1 | 10 | 3 | 3 | 22* | -15 | 1 | 9
CC1(C)C2CC=C(/C=N/NC(=O)c3ccc(O)cc3)C1C2 (stereo not drawn) | 6 | 5 | 4 | 5 | 2 | 0 | /
COc1ccc(-c2nc(SCC(=O)NC3CCCC3)c(-c3ccc(OC)cc3)[nH]2)cc1 | 9 | 7 | 3 | 18* | -1 | -2 | 6
CCOc1cc(/C=N/Nc2nc3ccccc3[nH]2)cc(Br)c1OCC(=O)N(C)C | 28 | 6 | 5 | 24* | -2 | -3 | 21*
COc1ccc(C2=NN(c3ccc(C(=O)O)cc3)C(c3ccc(OC)c(OC)c3)C2)cc1 (stereo not drawn) | 69* | -2 | 1 | -8 | -5 | 3 | / | mABHD4 conf=78*
CC(=O)NC(=S)Nc1ccc(NC(=S)NC(=O)c2cccs2)cc1 | 2 | 1 | 10 | -1 | 5 | 8 | /
COc1cccc(NC(=O)CN(C)C(=O)C2=COCCO2)c1 | 0 | -5 | -10 | 18* | 2 | -9 | 4
N/C(Cc1cccc2ccccc12)=N\OC(=O)c1ccccc1F | 48* | 1 | -6 | 41* | 15 | 15 | -8 | mABHD4 conf=3
O=C(NCCNC(=O)c1ccccc1O)c1ccccc1O | 2 | 4 | 4 | 3 | 7 | 14 | /
SMILES | ABHD4 inh | HTRA1 inh | DDE Tn7 FP inh | SIAE primary | Tn6 DDE FP | TCR CD3 inh | SIAE inh conf | others
CC(=O)NC(CC(=O)NNC(=O)C(C)Oc1ccccc1F)c1ccccc1 (stereo not drawn) | -1 | 6 | 3 | 6 | -3 | -3 | /
O=C(NN=Cc1c(O)ccc2ccccc12)c1ccncc1 | 16 | 22 | -43 | 5 | -6 | -4 | /
Cc1ccccc1-c1n[nH]c(=S)n1/N=C/C=C/c1ccco1 | 35* | 16 | 2 | 8 | -1 | 7 | / | mABHD4 conf=32*
COc1ccc(Cl)cc1NC(=O)COC(=O)C1CC1 | -6 | -2 | 13 | 2 | -10 | 1 | /
CCCCc1c(O)nc(SCC(=O)Nc2ccc(OC)cc2)n(-c2ccc(C)c(C)c2)c1=O | 6 | -2 | -3 | 16 | -3 | 4 | /
O=C(NNc1nc2c(F)cccc2s1)c1cc(=O)c2ccccc2o1 | 39* | 22 | 1 | 18* | -9 | 8 | -4 | mABHD4 conf=30*
CCOC(=O)c1sc2ccc(S(=O)(=O)N3CCCCC3)cc2c1N | -10 | -18 | 1 | 21* | -2 | 4 | -2
O=C(O)CCCCCCNC(=O)c1cncc(O)c1 | -1 | -1 | -5 | 23* | -2 | 8 | -2
CCOC(=O)N1CCN(C(=O)C[C@H]2C(=O)N(Cc3ccc(OC)cc3)C3=CCCCC[C@@]32C(=O)OC)CC1 | -1 | / | -9 | 4 | 6 | / | /
O=C(N/N=C/c1ccc(O)cc1)c1ccncc1 | -4 | 5 | 4 | 11 | 0 | 0 | /
CCOc1cccc(=O)c2c(C)n(-c3ccc(C(=O)O)cc3)c(C)c12 | 39* | 8 | -5 | 1 | -2 | 13 | / | mABHD4 conf=25
Cc1ccc(C(=O)Nc2nc3ccccc3[nH]2)cc1 | 30* | -4 | -2 | -6 | -2 | -8 | / | mABHD4 conf=21
Cc1nn(-c2cccc(Cl)c2)c2c1C(c1ccncc1)C(C#N)=C(N)O2 (stereo not drawn) | 48* | 31 | 0 | 20* | 3 | -6 | 8 | mABHD4 conf=50*
Cc1ccc(N=Cc2cc3c(cc2[N+](=O)[O-])OCO3)cc1[N+](=O)[O-] | 42* | / | -2 | 4 | 3 | 6 | / | mABHD4 conf=30*
CN1c2ccccc2N(C)C1(C)c1ccccc1 | 8 | 21 | 3 | 11 | 4 | 18 | /

Compound activity deposited in PubChem by The Scripps Research Institute Molecular Screening Center.
